Reference: ChEMBL document CHEMBL5058577, “EUbOPEN Chemogenomics Library 2 (Multiplex)” (2022)

Tested on: U2OS
Assay: Multiplex assay against U2OS
Type: toxicity, cell-based
Details: human
Summary of the method: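 With compound added, live cells were imaged on a CQ1 microscope at 37°C and 5% CO2; staining with Hoechst33342, BioTracker Green Microtubule Cytoskeleton Dye, MitoTracker Red and Annexin V Alexa Fluor 680 had been done at seeding. The CellPathfinder machine-learning gating scheme split cells into Hoechst high-intensity objects or normal cells, normal cells into healthy, pyknosed or fragmented nuclei, and pyknosed cells into mitotic or apoptotic. The tubulin, mitochondrial-mass and membrane-permeability phenotypes are per cents of healthy-nucleus cells.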

[1] = 12 h, 1 µM, compound concentration 1 uM, replicate 1
[2] = 12 h, 1 µM, compound concentration 1 uM, replicate 2
[3] = 12 h, 10 µM, compound concentration 10 uM, replicate 1
[4] = 12 h, 10 µM, compound concentration 10 uM, replicate 2
[5] = 24 h, 1 µM, compound concentration 1 uM, replicate 1
[6] = 24 h, 1 µM, compound concentration 1 uM, replicate 2
[7] = 24 h, 10 µM, compound concentration 10 uM, replicate 1
[8] = 24 h, 10 µM, compound concentration 10 uM, replicate 2
[9] = 48 h, 1 µM, compound concentration 1 uM, replicate 1
[10] = 48 h, 1 µM, compound concentration 1 uM, replicate 2
[11] = 48 h, 10 µM, compound concentration 10 uM, replicate 1
[12] = 48 h, 10 µM, compound concentration 10 uM, replicate 2

For `CN(C)C(=O)Cn1cc(-c2ccc(-c3cncc4ccccc34)cc2)cn1`, the “Population Apoptotic (%)” value [1] was 68%, the “Population Fragmented Nuclei (%)” value [1] was 22% and the “Population Healthy Nuclei (%)” value [1] was 68%. For the same compound, the “Population Hoechst High Intensity Objects (%)” value [1] was 3%, the “Population Membrane Permeable-Phenotype (%)” value [1] was 8% and the “Population Mitochondria Different-Phenotype (%)” value [1] was 4%. The “Population Mitotic Cells (%)” value [1] was 31%, the “Population Normal (%)” value [1] was 96% and the “Population Pyknosed Nuclei (%)” value [1] was 9%. For the same compound, the “Population Tubulin-Different-Phenotype (%)” value [1] was 5%, the “Total Cell Count” value [1] was 240 and the “Population Apoptotic (%)” value [2] was 69%. The “Population Fragmented Nuclei (%)” value [2] was 18%, the “Population Healthy Nuclei (%)” value [2] was 69% and the “Population Hoechst High Intensity Objects (%)” value [2] was 0%. For the same compound, the “Population Membrane Permeable-Phenotype (%)” value [2] was 6%, the “Population Mitochondria Different-Phenotype (%)” value [2] was 2% and the “Population Mitotic Cells (%)” value [2] was 30%. The “Population Normal (%)” value [2] was 99%, the “Population Pyknosed Nuclei (%)” value [2] was 11% and the “Population Tubulin-Different-Phenotype (%)” value [2] was 3%. The “Total Cell Count” value [2] was 110, the “Population Apoptotic (%)” value [3] was 66% and the “Population Fragmented Nuclei (%)” value [3] was 21%. For the same compound, the “Population Healthy Nuclei (%)” value [3] was 67%, the “Population Hoechst High Intensity Objects (%)” value [3] was 5% and the “Population Membrane Permeable-Phenotype (%)” value [3] was 20%. For the same compound, the “Population Mitochondria Different-Phenotype (%)” value [3] was 12%, the “Population Mitotic Cells (%)” value [3] was 33% and the “Population Normal (%)” value [3] was 94%. The “Population Pyknosed Nuclei (%)” value [3] was 10%, the “Population Tubulin-Different-Phenotype (%)” value [3] was 14% and the “Total Cell Count” value [3] was 205. The “Population Apoptotic (%)” value [4] was 100%, the “Population Fragmented Nuclei (%)” value [4] was 18% and the “Population Healthy Nuclei (%)” value [4] was 75%. For the same compound, the “Population Hoechst High Intensity Objects (%)” value [4] was 3%, the “Population Membrane Permeable-Phenotype (%)” value [4] was 22% and the “Population Mitochondria Different-Phenotype (%)” value [4] was 19%. The “Population Mitotic Cells (%)” value [4] was 0%, the “Population Normal (%)” value [4] was 96% and the “Population Pyknosed Nuclei (%)” value [4] was 5%. The “Population Tubulin-Different-Phenotype (%)” value [4] was 23%, the “Total Cell Count” value [4] was 98 and the “Population Apoptotic (%)” value [5] was 100%. The “Population Fragmented Nuclei (%)” value [5] was 21%, the “Population Healthy Nuclei (%)” value [5] was 69% and the “Population Hoechst High Intensity Objects (%)” value [5] was 3%. For the same compound, the “Population Membrane Permeable-Phenotype (%)” value [5] was 5%, the “Population Mitochondria Different-Phenotype (%)” value [5] was 2% and the “Population Mitotic Cells (%)” value [5] was 0%. The “Population Normal (%)” value [5] was 96%, the “Population Pyknosed Nuclei (%)” value [5] was 8% and the “Population Tubulin-Different-Phenotype (%)” value [5] was 4%. The “Total Cell Count” value [5] was 278, the “Population Apoptotic (%)” value [6] was 90% and the “Population Fragmented Nuclei (%)” value [6] was 15%. For the same compound, the “Population Healthy Nuclei (%)” value [6] was 76%, the “Population Hoechst High Intensity Objects (%)” value [6] was 1% and the “Population Membrane Permeable-Phenotype (%)” value [6] was 8%. For the same compound, the “Population Mitochondria Different-Phenotype (%)” value [6] was 6%, the “Population Mitotic Cells (%)” value [6] was 9% and the “Population Normal (%)” value [6] was 98%. For the same compound, the “Total Cell Count” value [6] was 127, the “Population Apoptotic (%)” value [7] was 54% and the “Population Fragmented Nuclei (%)” value [7] was 25%. The “Population Healthy Nuclei (%)” value [7] was 64%, the “Population Hoechst High Intensity Objects (%)” value [7] was 3% and the “Population Membrane Permeable-Phenotype (%)” value [7] was 19%. For the same compound, the “Population Mitochondria Different-Phenotype (%)” value [7] was 9%, the “Population Mitotic Cells (%)” value [7] was 45% and the “Population Normal (%)” value [7] was 96%. For the same compound, the “Population Pyknosed Nuclei (%)” value [7] was 9%, the “Population Tubulin-Different-Phenotype (%)” value [7] was 10% and the “Total Cell Count” value [7] was 244. For the same compound, the “Population Apoptotic (%)” value [8] was 80%, the “Population Fragmented Nuclei (%)” value [8] was 11% and the “Population Healthy Nuclei (%)” value [8] was 84%. The “Population Hoechst High Intensity Objects (%)” value [8] was 2%, the “Population Membrane Permeable-Phenotype (%)” value [8] was 16% and the “Population Mitochondria Different-Phenotype (%)” value [8] was 15%. For the same compound, the “Population Mitotic Cells (%)” value [8] was 20%, the “Population Normal (%)” value [8] was 97% and the “Population Pyknosed Nuclei (%)” value [8] was 4%. The “Population Tubulin-Different-Phenotype (%)” value [8] was 14%, the “Total Cell Count” value [8] was 110 and the “Population Apoptotic (%)” value [9] was 87%. The “Population Fragmented Nuclei (%)” value [9] was 18%, the “Population Healthy Nuclei (%)” value [9] was 69% and the “Population Hoechst High Intensity Objects (%)” value [9] was 2%. The “Population Membrane Permeable-Phenotype (%)” value [9] was 6%, the “Population Mitochondria Different-Phenotype (%)” value [9] was 3% and the “Population Mitotic Cells (%)” value [9] was 12%. For the same compound, the “Population Normal (%)” value [9] was 97%, the “Population Pyknosed Nuclei (%)” value [9] was 12% and the “Population Tubulin-Different-Phenotype (%)” value [9] was 4%. The “Total Cell Count” value [9] was 333, the “Population Apoptotic (%)” value [10] was 88% and the “Population Fragmented Nuclei (%)” value [10] was 20%. For the same compound, the “Population Healthy Nuclei (%)” value [10] was 67%, the “Population Hoechst High Intensity Objects (%)” value [10] was 3% and the “Population Membrane Permeable-Phenotype (%)” value [10] was 12%. For the same compound, the “Population Mitochondria Different-Phenotype (%)” value [10] was 9%, the “Population Mitotic Cells (%)” value [10] was 11% and the “Population Normal (%)” value [10] was 96%. The “Population Pyknosed Nuclei (%)” value [10] was 11%, the “Population Tubulin-Different-Phenotype (%)” value [10] was 9% and the “Total Cell Count” value [10] was 163. The “Population Apoptotic (%)” value [11] was 74%, the “Population Fragmented Nuclei (%)” value [11] was 22% and the “Population Healthy Nuclei (%)” value [11] was 62%. The “Population Hoechst High Intensity Objects (%)” value [11] was 2%, the “Population Membrane Permeable-Phenotype (%)” value [11] was 15% and the “Population Mitochondria Different-Phenotype (%)” value [11] was 8%. The “Population Mitotic Cells (%)” value [11] was 25%, the “Population Normal (%)” value [11] was 97% and the “Population Pyknosed Nuclei (%)” value [11] was 14%. For the same compound, the “Population Tubulin-Different-Phenotype (%)” value [11] was 8%, the “Total Cell Count” value [11] was 302 and the “Population Apoptotic (%)” value [12] was 92%. The “Population Fragmented Nuclei (%)” value [12] was 21%, the “Population Healthy Nuclei (%)” value [12] was 68% and the “Population Membrane Permeable-Phenotype (%)” value [12] was 20%. The “Population Mitochondria Different-Phenotype (%)” value [12] was 14%, the “Population Mitotic Cells (%)” value [12] was 7% and the “Population Pyknosed Nuclei (%)” value [12] was 9%. The “Population Tubulin-Different-Phenotype (%)” value [12] was 16% and the “Total Cell Count” value [12] was 149.
